# UPR XBP1 act – activators of adaptive arm of unfolded protein response (XBP1) | CHO-XBP1 luciferase reporter, IRE1-XBP1 UPR activation, luminescence; percent of tunicamycin response, DMSO as zero | activation, % at 20 µM | 330,000 compounds, 0.33% hits | AID 463104;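 active means versus positive control, 20 µM dose yields 30% or more activation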;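 further: 100% = tunicamycin at 10 µg/mL and 0% = DMSO only wells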
#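 Assay system: CHO-XBP1 luciferase reporter cells; Schedule: 6 h treatment, 37 °C; Detection: glow luminescence from Steady-Glo reagent; Benchmarks: high control tunicamycin 10 µg/mL final, low control DMSO vehicle only.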
# TLR4 MyD88 comp – TLR4-MyD88 interaction inhibition in cells. 200,000 compounds, 0.18% hits. AID 861. inhibition, % at 8.4 µM. HeLa CL3-4 TLR4/MyD88 BLA complementation, FRET ratio. O00206+Q99836; in the data active means inhibition above about 25%;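 further: 0% = vehicle and 100% = reference inhibitor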
# Target sequence (O00206 whole entry, looked up): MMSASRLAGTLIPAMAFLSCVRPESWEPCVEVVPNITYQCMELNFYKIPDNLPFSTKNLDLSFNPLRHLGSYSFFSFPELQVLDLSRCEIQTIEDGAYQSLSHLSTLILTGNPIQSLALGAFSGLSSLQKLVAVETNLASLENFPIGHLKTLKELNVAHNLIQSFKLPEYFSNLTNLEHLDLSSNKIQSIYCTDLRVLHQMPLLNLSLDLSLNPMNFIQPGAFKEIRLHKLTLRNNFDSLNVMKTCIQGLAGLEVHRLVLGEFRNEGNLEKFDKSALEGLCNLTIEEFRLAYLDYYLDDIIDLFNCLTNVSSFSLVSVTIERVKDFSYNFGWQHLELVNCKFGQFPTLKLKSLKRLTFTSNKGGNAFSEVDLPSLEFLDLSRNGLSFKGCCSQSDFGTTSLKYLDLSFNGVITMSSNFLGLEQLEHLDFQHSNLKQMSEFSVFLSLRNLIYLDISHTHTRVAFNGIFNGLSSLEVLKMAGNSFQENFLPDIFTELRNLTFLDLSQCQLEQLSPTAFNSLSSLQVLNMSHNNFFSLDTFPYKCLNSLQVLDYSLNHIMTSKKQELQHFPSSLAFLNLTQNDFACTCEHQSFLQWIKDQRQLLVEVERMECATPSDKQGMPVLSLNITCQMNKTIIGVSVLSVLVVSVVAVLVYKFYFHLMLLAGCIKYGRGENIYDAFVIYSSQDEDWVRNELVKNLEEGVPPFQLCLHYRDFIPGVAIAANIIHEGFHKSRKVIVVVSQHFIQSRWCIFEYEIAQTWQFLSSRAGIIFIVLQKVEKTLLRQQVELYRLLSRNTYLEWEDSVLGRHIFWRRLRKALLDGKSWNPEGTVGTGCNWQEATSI
# Target sequence (Q99836 whole entry, looked up): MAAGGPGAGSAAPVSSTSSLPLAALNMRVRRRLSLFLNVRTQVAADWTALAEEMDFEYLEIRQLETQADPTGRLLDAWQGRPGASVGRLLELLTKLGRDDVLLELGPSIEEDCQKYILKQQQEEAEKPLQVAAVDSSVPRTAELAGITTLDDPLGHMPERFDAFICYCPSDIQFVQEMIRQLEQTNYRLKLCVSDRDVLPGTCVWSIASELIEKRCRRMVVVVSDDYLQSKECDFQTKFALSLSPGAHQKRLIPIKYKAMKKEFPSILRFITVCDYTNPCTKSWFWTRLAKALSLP
# CHOP inh – CHOP inhibition in unfolded protein response; CHO-K1 CHOP-promoter luciferase, tunicamycin-induced, 15-18 h; inhibition, % at 10 µM; 220,000 compounds, 3.8% hits;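 active means compounds that reduced the stress-induced luciferase reporter signal by more than about 70% of percent inhibition, limit read from the data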;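 further: 0% = tunicamycin plus vehicle and 100% = wells without tunicamycin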
# CHOP UPR activ – apoptotic UPR (CHOP) activation | CHO-CHOP luciferase reporter, luminescence; percent of tunicamycin response over DMSO baseline | activation, % at 10 µM | 330,000 compounds, 0.34% hits | AID 449763;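 active means at 10 µM dose, activation of 40% or more, normalized to positive control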;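 further: 100% = tunicamycin at 10 µg/mL and 0% = DMSO alone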
#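 Assay system: CHO-CHOP cells, stable luciferase reporter of PERK-eIF2a-CHOP signalling / Buffer or medium: F12 plus 10% serum / Compound dosing: one dose, 10 µM in 0.5% DMSO / Times: 6 h compound treatment, 37 °C / Technique: luciferase luminescence / Read-out: % reporter activation, DMSO baseline versus tunicamycin full activation / Benchmarks: tunicamycin and DMSO controls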
# NOD2-RIPK2 inh – inhibitors of human NOD2-RIPK2 interaction; O43353; CHO BLA complementation NOD2-RIPK2, CCF4 ratio; inhibition, % at 4.98 µM; 360,000 compounds, 0.38% hits; AID 624267; in the data active means inhibition above about 21%;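 further: 0% = vehicle only and 100% = reference blocker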
# TLR9-MyD88 block – TLR9-MyD88 interaction inhibition; Q9NR96+Q99836; inhibition, % at 4.98 µM; CHO BLA complementation TLR9-MyD88, CCF4 FRET ratio; 340,000 compounds, 0.21% hits;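 active means inhibition above the mean over all tested compounds plus 3 SD, cut at about 21% in these data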;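 further: 0% = DMSO only wells and 100% = clavulanate BLA inhibitor control wells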
# * marks the source's active call; other numbers are inactive results; . = no result given. The entries come from a sample that favours hits as a whole.
SMILES,UPR XBP1 act,TLR4 MyD88 comp,CHOP inh,CHOP UPR activ,NOD2-RIPK2 inh,TLR9-MyD88 block
COc1ccc(CCNc2ccc(C(CC(N)=O)NC(=O)Cc3cccc4ccccc34)cc2[N+](=O)[O-])cc1 (stereo not given),-5,.,63,1,1,-6
COc1ccc(CCNC(=O)CCS(=O)(=O)c2cccc3nsnc23)cc1OC,-1,12,78*,-1,8,-7
Cc1ccc(NC(=O)COC(=O)c2ccccc2Nc2ccccc2)cc1,-1,5,77*,0,4,0
CC(C)(C)C1CCC2(CC1)CC(=O)c1ccccc1O2 (stereo not given),-1,.,74*,0,3,1
c1ccc(-c2nc(-c3cccs3)[nH]c2-c2ccccc2)cc1,-1,0,74*,2,4,-1
NC1=NC(=O)/C(=C/c2c(OS(=O)(=O)c3ccc(Cl)cc3)ccc3ccccc23)S1,0,0,94*,3,-1,0
O=C(NCc1ccccc1)C12CC3CC(CC(C3)C1)C2,0,9,43,-3,9,-4
CCCCN1C(=O)C(CC(=O)NCCCCc2ccccc2)CC(C(=O)N(C(C)C)C(C)C)=C1C (stereo not given),.,.,.,.,-11,-11
Cc1ccc(OCc2ccc(C(=O)Nc3nc4ccccc4n3Cc3ccccc3)o2)c([N+](=O)[O-])c1,1,-10,88*,-1,-3,-9
COc1ccccc1-c1nnc(SCC(=O)Nc2c(Cl)cccc2Cl)o1,2,4,-21,1,1,-4
O=C(O)c1ccc(Cn2cnc3sc4c(c3c2=O)CCCC4)cc1,-5,-2,21,0,6,-4
O=c1c2ccccc2sn1-c1ccccc1F,.,.,.,.,-7,-2
CCCS(=O)(=O)NC(=O)C1(C)CCCN(C(=O)c2cncc(Br)c2)C1 (stereo not given),.,.,.,.,-16,.
O=C(NCc1ccco1)c1ccc(-c2ccc3nccn3c2)cc1,.,.,.,.,-4,.
O=C(NCc1ccco1)c1ccc(-c2ccc(F)c(F)c2)c2ccoc12,.,.,.,.,9,.
Cc1ccc(-c2cc(-c3ccccc3[N+](=O)[O-])[nH]n2)c(O)c1,5,-8,94*,4,8,-2
CC(=O)N1C2=CCCC3CCCCC23c2ccccc21 (stereo not given),.,.,.,.,-6,-12
CC(C)(C)c1ccc(/C=N/Nc2ccc(C(=O)O)cc2)cc1,-5,-13,83*,-9,-3,1
Cc1ccccc1OCC(=O)NC(=S)Nc1ccc(S(=O)(=O)NC2CCCCC2)cc1,-4,-10,77*,-2,-6,1
CCCCN1CC(N2CCCCC2)CS1(=O)=O (stereo not given),.,.,.,.,-10,.
COc1ccccc1-c1c(C)nn2c(N3CCCCCC3)cc(C)nc12,-1,-7,90*,-3,1,1
Cc1ccccc1NCC(=O)N/N=C/C(Br)=C/c1ccccc1,0,7,94*,1,4,0
Cc1ccnc(N2C3CCC2CC(O)(c2ccccc2)C3)n1 (stereo not given),-2,6,-5,0,2,2
CCCCN1C(=O)c2ccc(C(=O)NCCN3C(=O)S/C(=C\c4cccnc4)C3=O)cc2C1=O,-2,2,76*,-1,-6,3
O=C(Nc1cc([N+](=O)[O-])ccc1F)c1ccc2ccccc2c1,4,.,.,0,4,-2
SMILES,UPR XBP1 act,TLR4 MyD88 comp,CHOP inh,CHOP UPR activ,NOD2-RIPK2 inh,TLR9-MyD88 block
O=C(CCNc1ccc(F)cc1)c1cccc([N+](=O)[O-])c1,-2,5,-2,2,-10,2
Cc1nc2c3cc(F)ccc3n(Cc3ccccc3)c2s1,21,1,74*,-3,-3,7
CC(=O)C1=C(O)C(CSCc2ccccc2)N(C)C1=O (stereo not given),.,.,.,.,-4,-6
O=c1cc(/C=C/c2ccccc2)oc2ccccc12,5,-3,74*,5,6,-7
CN(C)CC(CCC(CN(C)C)C(=O)c1ccccc1)C(=O)c1ccccc1 (stereo not given),.,.,106*,.,60*,14
O=[N+]([O-])c1ccccc1/C=C/C=N/n1c(-c2ccccc2)n[nH]c1=S,1,-6,10,0,-13,-8
Cc1cc(S(=O)(=O)NCC(c2ccccc2)c2ccccc2)ccc1-n1cnnn1,-4,-9,70*,-1,3,11
O=C(CSc1nnc(COc2ccccc2Cl)o1)NC(=O)NC1CCCC1,0,-15,79*,2,-2,6
COc1ccc(-c2nc(C#N)c(NCCc3ccccc3)o2)cc1,2,-1,90*,3,8,-4
Cc1cc(NC(=O)c2c(F)cccc2Cl)n(-c2nc3ccccc3[nH]2)n1,0,-16,75*,-2,8,4
CCc1nc(SCC(=O)Nc2nnc(CC)s2)c2c(C)c(C)sc2n1,1,-11,96*,-1,-1,-2
CCOc1ccc(-c2c(=O)n(OCc3ccc([N+](=O)[O-])cc3)c3ccccc3[n+]2[O-])cc1,36*,-1,61,18,.,.
Cc1cc(C)n(-c2nc(NCC3CCCO3)c3c4c(sc3n2)COC(C)(C)C4)n1 (stereo not given),1,-11,95*,0,.,.
Cc1ccc(-n2nnnc2SC(C(=O)c2c[nH]c3ccccc23)c2ccccc2)cc1 (stereo not given),-2,-21,72*,2,-5,-8
CNC(=O)OC1CC2CC1[C@H]1CCCCN1C2=O (stereo not given in full),.,.,.,.,-7,.
Cc1ccc2oc(=O)n(Cc3ccccc3OC(C)C)c2c1,-2,-5,84*,-1,-15,-3
CCn1c(C2CC(=O)N(c3cc(C)cc(C)c3)C2)nc2ccccc21 (stereo not given),-1,-3,75*,2,-14,2
COC(=O)c1ccc(/C=N/Nc2nc(C)c(C)s2)cc1,0,.,-41,7,11,4
Cc1csc(N2CCCC2c2nc3cc(Cl)c(N4CCCCC4)cc3n2CCCO)n1 (stereo not given),-1,.,.,-1,0,6
O=C(Nc1ccc2c(c1)OCCO2)C(c1ccccc1F)n1c(=O)c(-c2ccco2)nc2ccccc21 (stereo not given),.,.,.,.,4,.
COc1ccc([N+](=O)[O-])cc1NC(=O)C(C)N(C)Cc1ccc(Br)cc1 (stereo not given),-4,-5,70*,-2,2,3
COc1ccc(C=C(C#N)c2ccc(OC)cc2)cc1,.,.,.,.,-1,9
Cc1cccc2sc(NC(=O)CN(C)S(=O)(=O)c3ccc(Br)s3)nc12,-5,3,85*,0,4,-4
COc1ccc(C(O)c2nc(-c3cccc(NC(C)=O)c3)cs2)cc1 (stereo not given),.,.,.,.,-13,.

# Screens: PubChem BioAssay, several laboratories
